The term IC50 denotes the midpoint of a concentration-inhibition curve.

Common to all, as to assay type: functional, cell-based
The test system of assay [1] is M14. Nature of the assay: Cytotoxicity against human M14 cells at 1 to 50 uM after 48 hrs by MTT assay. The procedure, abridged: (§1)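 M-14 melanoma cells grown in DMEM with 2 mM L-glutamine, 10% heat-inactivated FBS and 1% penicillin/streptomycin, used for at most 10 passages. Cells were seeded at 3 × 10^3 per well, given serial dilutions (1–50 μM) and incubated 48 h at 37 °C in humidified 5% CO2. Viability was read by MTT at 620 nm.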

In assay [2] the test system is M14. Kind of assay: Cytotoxicity against human M14 cells after 48 hrs by MTT assay. Particulars: M14, 48 h. The procedure, abridged: as §1
A general note: Tetrazolium dyes change colour on reduction, which living cells bring about.

Assay [3] deals with M14. Kind of assay: Induction of apoptosis in human M14 cells assessed as activation of caspase-3 at 50 uM after 24 hrs by Western blot analysis presence of polycaspase inhibitor z-VAD-fmk.
In assay [4] the test system is M14. Nature of the assay: Induction of apoptosis in human M14 cells assessed as activation of caspase-3 at 50 uM after 8 to 24 hrs by Western blot analysis. A general note: Immunoblotting shows a protein as a band on a membrane.
The test system of assay [5] is M14. Kind of assay: Induction of apoptosis in human M14 cells assessed as increase in hypodiploid cells up to 25 uM after 24 hrs using propidium iodide staining by flow cytometry. In short, it runs like this: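 M-14 cells were treated with 1–50 μM for 24 h, then collected and stained with propidium iodide. The percentage of hypodiploid (apoptotic) nuclei was measured by flow cytometry against untreated controls. Values are means ± SEM of three experiments run in triplicate.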
(In general: In flow cytometry, cells or beads pass a laser one at a time.)

Assay [6] relates to M14. Nature of the assay: Induction of apoptosis in human M14 cells assessed as increase in hypodiploid cells after 24 hrs using propidium iodide staining by flow cytometry. In short, it runs like this:
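M-14 melanoma cells (DMEM, 2 mM L-glutamine, 10% heat-inactivated FBS, 1% penicillin/streptomycin, 37 °C, humidified 5% CO2, ≤10 passages) incubated 24 h with serial dilutions of compounds (1–50 μM). Nuclei stained with propidium iodide and analysed by flow cytometry. Apoptosis is taken as the percentage of hypodiploid nuclei versus untreated control. Three experiments, each in triplicate, means ± SEM.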

Molecules are shown by their SMILES. Active and inactive are the calls of the source. No cut-off for these calls is given here.

In the case of `C[C@@]12C[C@@]3(O)O[C@@H](O1)[C@]1(COC(=O)c4ccccc4)[C@@H]3C[C@]12O[C@@H]1O[C@H](COC(=O)c2ccccc2)[C@@H](O)[C@H](O)[C@H]1O`, the result in the assay on M14 [1] was inactive. Same read-out and setting: the value for `CC1(C)[C@@H](O)CC[C@]2(C)[C@H]3C=CC4=C(O)C(=O)C(=O)[C@@]4(C)[C@]3(C)CC[C@@H]12` was “inactive”. The same measure, in the same setting: the value for `O=C(O)c1ccccc1` was “inactive”. As for `CC1(C)CC[C@]2(C(=O)O)CC[C@]3(C)C(=CC[C@@H]4[C@@]5(C)CC[C@H](O)C(C)(C)[C@@H]5CC[C@]43C)[C@@H]2C1` [OLEANOLIC_ACID], half-maximal inhibition in the assay on M14 [2] (IC50) was put at 82 µM. For the same compound, in the assay on M14 [3], the result was inactive. The result in the assay on M14 [4] and in the assay on M14 [5] was Active. Regarding `C=C1CC[C@]2(C(=O)O)CC[C@]3(C)C(=CC[C@@H]4[C@@]5(C)CC[C@H](O)C(C)(C)[C@@H]5CC[C@]43C)[C@@H]2C1`, the result in the assay on M14 [1] was inactive.

Regarding `C=C1CC[C@]2(C(=O)O)CC[C@]3(C)C(=CC[C@@H]4[C@@]5(C)CC[C@H](O)[C@](C)(O)[C@@H]5CC[C@]43C)[C@@H]2C1`, in the assay with M14 [1], the result was inactive. On the same count and under the same terms, the value for `COc1ccc(C(C)=O)c(O)c1` was “inactive”; that for `C=C1CC[C@@]23CC[C@]4(C)[C@@](OC2=O)([C@@H]3C1)[C@H]1O[C@H]1[C@@H]1[C@@]2(C)CC[C@H](O)[C@@](O)(CO)[C@@H]2CC[C@]14C` was “inactive”. `COc1cc2c(cc1O)[C@H](CO)[C@H](c1ccc(CCCO)c(OC)c1)O2` [LAWSONICIN]: in the assay on M14 [2], 100 µM corresponded to half-maximal inhibition (IC50). `CC1(C)CC[C@]2(C(=O)O)CC[C@]3(C)C(=CC[C@@H]4[C@@]5(C)CC[C@H](O)[C@@](C)(CO)[C@@H]5CC[C@]43C)[C@@H]2C1` [HEDERAGENIN] registered an IC50 in the assay on M14 [2] of 58 µM. Also, the outcome in the assay on M14 [3] was inactive. The outcome in the assay on M14 [4] and in the assay on M14 [5] was Active. On to `C[C@@]12CC(=O)[C@H]3C[C@]1(O)O[C@H](O2)[C@@H]3COC(=O)c1ccccc1`, for which, in the assay with M14 [1], the result was inactive. With `C=C(C)[C@@H]1CC[C@]2(C(=O)O)CC[C@]3(C)[C@H](CC[C@@H]4[C@@]5(C)CC[C@H](O)[C@@](C)(CO)[C@@H]5CC[C@]43C)[C@@H]12`, in the assay on M14 [2], the IC50 came to 50 µM. This lies in the double-digit micromolar range. With `C=C(C)[C@@H]1CC[C@]2(C(=O)O)CC[C@]3(C)[C@H](CC[C@@H]4[C@@]5(C)CC[C@H](O)C(C)(C)[C@@H]5CC[C@]43C)[C@@H]12` [BETULINIC ACID], in the assay on M14 [2], the IC50 turned out to be 50 µM. The result with M14 [3] was inactive. In addition, the result in the assay on M14 [4] was Active. Also, the Activity entry in the assay with M14 [6] was “Dose-dependent effect”.

The record behind these values is ChEMBL document CHEMBL1833907, “Triterpenoid constituents from the roots of Paeonia rockii ssp. rockii” (J Nat Prod, 2011).
